# Source: ChEMBL document CHEMBL1146321, “Transformation of mu-opioid receptor agonists into biologically potent mu-opioid receptor antagonists” (Bioorg Med Chem, 2007)
# Active and inactive are the calls of the source.
# Assays:
# [1] = target: Mu-type opioid receptor (Rattus norvegicus, UniProt P33535); experiment: Displacement of [3H]DAMGO from mu opioid receptor in rat brain P2 synaptosome; type: tissue-based
# [2] = target: Delta-type opioid receptor (Rattus norvegicus, UniProt P33533); experiment: Displacement of [3H]deltorphin 2 from delta opioid receptor in rat brain P2 synaptosome; type: tissue-based
# Sequence of Delta-type opioid receptor (Rattus norvegicus, UniProt P33533) (P33533 whole entry): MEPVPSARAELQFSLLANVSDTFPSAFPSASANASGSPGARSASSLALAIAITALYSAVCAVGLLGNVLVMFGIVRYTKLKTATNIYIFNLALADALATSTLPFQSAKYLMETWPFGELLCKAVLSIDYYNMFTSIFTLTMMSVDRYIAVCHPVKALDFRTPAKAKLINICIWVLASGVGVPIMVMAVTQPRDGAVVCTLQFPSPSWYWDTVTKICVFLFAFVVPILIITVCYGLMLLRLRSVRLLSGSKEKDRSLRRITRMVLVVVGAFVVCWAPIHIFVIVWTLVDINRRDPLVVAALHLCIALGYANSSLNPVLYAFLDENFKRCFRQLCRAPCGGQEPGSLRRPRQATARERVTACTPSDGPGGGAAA
# [3] = target: Opioid receptors; mu & delta (Rattus norvegicus) (UniProt P33533+P33535); experiment: Selectivity for rat mu opioid receptor over rat delta opioid receptor; type: protein assay
# Sequence of Opioid receptors; mu & delta (Rattus norvegicus) (P33533 whole entry, looked up): as the sequence (P33533 whole entry) above
# Sequence of Opioid receptors; mu & delta (Rattus norvegicus) (P33535 whole entry, looked up): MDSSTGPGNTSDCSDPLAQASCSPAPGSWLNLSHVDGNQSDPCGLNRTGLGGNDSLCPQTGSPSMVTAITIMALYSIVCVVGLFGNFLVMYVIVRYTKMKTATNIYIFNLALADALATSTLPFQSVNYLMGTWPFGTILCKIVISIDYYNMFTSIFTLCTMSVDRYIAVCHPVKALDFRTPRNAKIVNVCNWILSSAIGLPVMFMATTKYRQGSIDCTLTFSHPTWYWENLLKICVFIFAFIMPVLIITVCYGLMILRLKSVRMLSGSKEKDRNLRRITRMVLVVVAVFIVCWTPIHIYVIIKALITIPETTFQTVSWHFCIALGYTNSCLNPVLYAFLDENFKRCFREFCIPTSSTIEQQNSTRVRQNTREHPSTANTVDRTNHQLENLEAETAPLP
# [4] = target: T1, Mu-type opioid receptor (Cavia porcellus, UniProt P97266); experiment: Agonist activity at mu opioid receptor in Hartley guinea pig intestine assessed as inhibition of electrically evoked myenteric plexus longitudinal muscle contractions; type: functional, tissue-based
# T1 sequence (P97266 whole entry): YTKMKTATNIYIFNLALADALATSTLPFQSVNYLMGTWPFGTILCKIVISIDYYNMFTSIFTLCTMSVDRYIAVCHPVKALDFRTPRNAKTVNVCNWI
# How it was run: (§1)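 Isolated tissue in organ baths of balanced physiological salt buffer, pH 7.5: male Hartley guinea pig ileum myenteric plexus longitudinal muscle (μ) or single mouse vas deferens (δ). Agonist inhibition of electrically evoked contractions; IC50 (nM) from dose–response curves, mean ± SE of five to six separate tissue preparations.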
# [5] = target: T1, Mu-type opioid receptor; experiment: Antagonist activity at mu opioid receptor in Hartley guinea pig intestine assessed as inhibition of DAMGO-induced effect on myenteric plexus longitudinal muscle contractions; type: functional, tissue-based; conditions: read-out: pA2 (converted)
# [6] = target: T2, Delta-type opioid receptor (Mus musculus, UniProt P32300); experiment: Agonist activity at delta opioid receptor in mouse vas deferens assessed as inhibition of electrically evoked muscle contractions; type: functional, tissue-based; how it was run: as §1
# T2 sequence (P32300 whole entry): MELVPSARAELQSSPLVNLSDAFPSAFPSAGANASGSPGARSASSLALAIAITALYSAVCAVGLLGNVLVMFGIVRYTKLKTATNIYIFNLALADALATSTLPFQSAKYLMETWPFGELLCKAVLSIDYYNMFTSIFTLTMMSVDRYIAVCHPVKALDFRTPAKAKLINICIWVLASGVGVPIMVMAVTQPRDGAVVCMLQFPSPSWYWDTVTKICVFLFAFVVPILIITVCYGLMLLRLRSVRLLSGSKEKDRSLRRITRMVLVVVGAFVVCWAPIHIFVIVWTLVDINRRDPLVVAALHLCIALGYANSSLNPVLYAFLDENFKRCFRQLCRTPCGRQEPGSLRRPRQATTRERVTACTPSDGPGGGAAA
# [7] = target: T2, Delta-type opioid receptor; experiment: Antagonist activity at delta opioid receptor in mouse vas deferens assessed as inhibition of deltorphin 2-induced effect on muscle contractions; type: functional, tissue-based; conditions: read-out: pA2 (converted)
# [8] = Ratio of pA2 for delta opioid receptor in MVD to pA2 for mu opioid receptor in GPI; type: functional
# [9] = tested on: Mus musculus; experiment: Inhibition of morphine-induced antinociception in mouse at 0.148 ng, icv after 10 mins by hot plate test; type: functional, organism-based
# How it was run: (§2)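 Male mice received morphine 4 mg/kg sc, then test compound icv 5 min later. Hot plate at 55.0 °C; latency to hind-paw licking or shaking, baseline 15 s, cut-off 30 s, read 10 min after icv dosing. Results as %MPE. AD50 is the dose blocking 50% of morphine antinociception at 10 min; 95% confidence limits; n = 10–17 mice per point.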
# [10] = target: Mu-type opioid receptor (Cavia porcellus) (UniProt P97266); experiment: Agonist activity at mu opioid receptor in Hartley guinea pig intestine assessed as inhibition of electrically evoked myenteric plexus longitudinal muscle contractions at 10000 nM; type: functional, tissue-based
# Sequence of Mu-type opioid receptor (Cavia porcellus) (P97266 whole entry): as the sequence (P97266 whole entry) above
# [11] = target: Delta-type opioid receptor (Mus musculus) (UniProt P32300); experiment: Agonist activity at delta opioid receptor in mouse vas deferens assessed as inhibition of electrically evoked muscle contractions at 10000 nM; type: functional, tissue-based
# Sequence of Delta-type opioid receptor (Mus musculus) (P32300 whole entry): as the sequence (P32300 whole entry) above
# [12] = tested on: Mus musculus; experiment: Inhibition of morphine-induced spinal antinociception in intracerebroventricularly dosed mouse by tail-flick test; type: functional, organism-based
# How it was run: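 Male mice given morphine 4 mg/kg sc, then compound icv 5 min later. Tail-flick latency measured to radiant heat, baseline 2–3 s, cut-off 8 s.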
# [13] = tested on: Mus musculus; experiment: Inhibition of morphine-induced antinociception in mouse at 2.38 ng, icv after 10 mins by hot plate test; type: functional; how it was run: as §2
# [14] = tested on: Hippocampus; experiment: Inhibition of ethanol-induced frequency of spontaneous inhibitory post-synaptic currents in rat hippocampal neurons by patch clamp technique at 300 nM; type: functional
# How it was run: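 Rat hippocampal slices (300 µm), held in oxygenated ACSF 60 min at room temperature. Whole-cell patch clamp of CA1 pyramidal cells at −70 mV. GABAA IPSCs isolated with 50 µM AP5 and 20 µM DNQX. Recording periods of 10 min each: baseline, then 60 mM EtOH, then compound in EtOH. n = 6 slices; paired t-tests.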
# Sequence of Mu-type opioid receptor (Rattus norvegicus, UniProt P33535) (P33535 whole entry): as the sequence (P33535 whole entry, looked up) above
Compound,Ki [1],Ki [2],Ratio Ki [3],IC50 [4],Kb [5],IC50 [6],Kb [7],Ratio pA2 [8],Activity [9],inhibition [10],inhibition [11],Activity [12],AD50 [13],inhibition at 0.3 µM [14]
C=CCN[C@@H](Cc1c(C)cc(O)cc1C)C(=O)N1CCC[C@H]1C(=O)N[C@@H](Cc1ccccc1)C(=O)N[C@@H](Cc1ccccc1)C(N)=O,0.45 nM,560 nM,1240,> 10000 nM,2.57 nM,> 10000 nM,479 nM,186,inactive,49.3%,42.8%,inactive,–,–
Cc1cc(O)cc(C)c1C[C@H](N)C(=O)N1CCC[C@H]1C(=O)N[C@@H](Cc1c[nH]c2ccccc12)C(=O)N[C@@H](Cc1ccccc1)C(N)=O,0.054 nM,5.6 nM,104,0.27 nM,–,> 10000 nM,2.51 nM,–,–,–,21.6%,–,–,–
C=CCN1CC[C@]23c4c5ccc(O)c4O[C@H]2C(=O)CC[C@@]3(O)[C@H]1C5 [NALOXONE],–,–,–,–,–,–,–,–,–,–,–,–,2.38 ng,–
C=CCNC(=O)[C@H](Cc1ccccc1)NC(=O)[C@H](Cc1ccccc1)NC(=O)[C@@H]1CCCN1C(=O)[C@H](Cc1ccc(O)cc1)NCC=C,–,–,6,–,–,–,–,–,–,–,–,–,–,–
C=CCN[C@@H](Cc1ccc(O)cc1)C(=O)N1CCC[C@H]1C(=O)N[C@@H](Cc1ccccc1)C(=O)N[C@@H](Cc1ccccc1)C(N)=O,–,–,57,–,–,–,–,–,–,–,–,–,–,–
C=CCN[C@@H](Cc1c(C)cc(O)cc1C)C(=O)N1CCC[C@H]1C(=O)N[C@@H](Cc1c[nH]c2ccccc12)C(=O)N[C@@H](Cc1ccccc1)C(N)=O,0.26 nM,10.3 nM,40,> 10000 nM,6.61 nM,> 10000 nM,47.9 nM,7.2,–,49%,37.5%,–,–,26%
